≈ marks a conversion by molar mass, not a printed value.
Columns and labels:
Type in all cases: functional
Bacillus subtilis = assay: Antibacterial activity against Bacillus subtilis ATCC 10400 after 18 hrs by EUCAST broth dilution method; conditions: for MIC: Bacillus subtilis, ATCC 10400, 18 h
Staphylococcus aureus = assay: Antibacterial activity against Staphylococcus aureus ATCC 29213 after 18 hrs by EUCAST broth dilution method; conditions: for MIC: Staphylococcus aureus, ATCC 29213, 18 h
Procedure, shortened: (§1)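 Broth microdilution in Mueller-Hinton broth per CLSI. Compounds dissolved in DMSO at 5120 µg/mL, diluted tenfold in MHB to 512 µg/mL, then twofold serially across 12 wells down to 0.25 µg/mL. Strains grown in tryptone soy broth; 5 µL inoculum (10^4-10^5 CFU/mL) added per well. Incubated 35 °C, 18 h. MIC read manually as the lowest concentration preventing visible growth.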

Escherichia coli = assay: Antibacterial activity against Escherichia coli ATCC 25922 after 18 hrs by EUCAST broth dilution method; conditions: ATCC 25922, 18 h; procedure, shortened: as §1
Pseudomonas aeruginosa = assay: Antibacterial activity against Pseudomonas aeruginosa ATCC 27853 after 18 hrs by EUCAST broth dilution method; conditions: for MIC: Pseudomonas aeruginosa, ATCC 27853, 18 h; procedure, shortened: as §1

| Compound | log(1/MIC), MIC in mM (Bacillus subtilis) | MIC (Bacillus subtilis) [µM] | log(1/MIC), MIC in mM (Staphylococcus aureus) | MIC (Staphylococcus aureus) [µM] | MIC (Escherichia coli) [µM] | log(1/MIC), MIC in mM (Pseudomonas aeruginosa) | MIC (Pseudomonas aeruginosa) [µM] |
| --- | --- | --- | --- | --- | --- | --- | --- |
| CCn1cc(C(=O)O)c(=O)c2cc(F)c(N3CCN(S(=O)(=O)c4ccc5ccccc5c4)CC3)cc21 | 3.01 | 0.981 (≈ 0.5 µg/mL) | 2.71 | 1.96 (≈ 0.999 µg/mL) | 251 (≈ 128 µg/mL) | 0.9 | 126 (≈ 64.2 µg/mL) |
| O=C(O)c1cn(C2CC2)c2cc(N3CCN(S(=O)(=O)c4ccc5ccccc5c4)CC3)c(F)cc2c1=O | 2.72 | 1.92 (≈ 1 µg/mL) | 2.72 | 1.92 (≈ 1 µg/mL) | 123 (≈ 64.2 µg/mL) | 0.61 | 245 (≈ 128 µg/mL) |
| CCn1cc(C(=O)O)c(=O)c2cc(F)c(N3CCN(S(=O)(=O)c4cccc5ccccc45)CC3)cc21 | 3.01 | 0.981 (≈ 0.5 µg/mL) | 2.71 | 1.96 (≈ 0.999 µg/mL) | 251 (≈ 128 µg/mL) | 0.6 | 251 (≈ 128 µg/mL) |
| O=C(O)c1cn(C2CC2)c2cc(N3CCN(S(=O)(=O)c4cccc5ccccc45)CC3)c(F)cc2c1=O | 3.32 | 0.479 (≈ 0.25 µg/mL) | 2.72 | 1.92 (≈ 1 µg/mL) | 61.3 (≈ 32 µg/mL) | 0.91 | 123 (≈ 64.2 µg/mL) |
| CCn1cc(C(=O)O)c(=O)c2cc(F)c(N3CCN(S(=O)(=O)c4ccc(OC)cc4OC)CC3)cc21 | 3.32 | 0.481 (≈ 0.25 µg/mL) | 3.32 | 0.481 (≈ 0.25 µg/mL) | ≤ 0.481 | 2.14 | 3.85 (≈ 2 µg/mL) |
| COc1ccc(S(=O)(=O)N2CCN(c3cc4c(cc3F)c(=O)c(C(=O)O)cn4C3CC3)CC2)c(OC)c1 | 3.33 | ≤ 0.47 | 3.33 | ≤ 0.47 | ≤ 0.47 | 3.33 | 0.47 (≈ 0.25 µg/mL) |
| CCn1cc(C(=O)O)c(=O)c2cc(F)c(N3CCN(S(=O)(=O)c4ccc(OC)c(OC)c4)CC3)cc21 | 3.02 | 0.962 (≈ 0.5 µg/mL) | 3.02 | 0.962 (≈ 0.5 µg/mL) | ≤ 0.481 | 2.14 | 3.85 (≈ 2 µg/mL) |
| COc1ccc(S(=O)(=O)N2CCN(c3cc4c(cc3F)c(=O)c(C(=O)O)cn4C3CC3)CC2)cc1OC | 3.33 | 0.47 (≈ 0.25 µg/mL) | 3.33 | ≤ 0.47 | ≤ 0.47 | 2.42 | 3.76 (≈ 2 µg/mL) |
| CCn1cc(C(=O)O)c(=O)c2cc(F)c(N3CCN(S(=O)(=O)c4ccc(F)cc4F)CC3)cc21 | 2.39 | 4.04 (≈ 2 µg/mL) | 2.09 | 8.07 (≈ 4 µg/mL) | 8.07 (≈ 4 µg/mL) | 0.89 | 129 (≈ 63.9 µg/mL) |
| O=C(O)c1cn(C2CC2)c2cc(N3CCN(S(=O)(=O)c4ccc(F)cc4F)CC3)c(F)cc2c1=O | 3.31 | 0.493 (≈ 0.25 µg/mL) | 2.41 | 3.94 (≈ 2 µg/mL) | 7.88 (≈ 4 µg/mL) | 1.2 | 63 (≈ 32 µg/mL) |
| CCn1cc(C(=O)O)c(=O)c2cc(F)c(N3CCN(S(=O)(=O)c4ccc(Cl)cc4Cl)CC3)cc21 | 3.33 | 0.473 (≈ 0.25 µg/mL) | 3.33 | ≤ 0.473 | ≤ 0.473 | 2.86 | 1.39 (≈ 0.734 µg/mL) |
| O=C(O)c1cn(C2CC2)c2cc(N3CCN(S(=O)(=O)c4ccc(Cl)cc4Cl)CC3)c(F)cc2c1=O | 3.33 | ≤ 0.463 | 3.33 | ≤ 0.463 | ≤ 0.463 | 2.73 | 1.85 (≈ 1 µg/mL) |
| CCn1cc(C(=O)O)c(=O)c2cc(F)c(N3CCN(S(=O)(=O)c4ccc(Cl)c(Cl)c4)CC3)cc21 | 3.33 | ≤ 0.473 | 3.33 | ≤ 0.473 | ≤ 0.473 | 2.72 | 1.89 (≈ 0.999 µg/mL) |
| O=C(O)c1cn(C2CC2)c2cc(N3CCN(S(=O)(=O)c4ccc(Cl)c(Cl)c4)CC3)c(F)cc2c1=O | 3.33 | ≤ 0.463 | 3.33 | ≤ 0.463 | ≤ 0.463 | 2.73 | 1.85 (≈ 1 µg/mL) |
| CCn1cc(C(=O)O)c(=O)c2cc(F)c(N3CCN(S(=O)(=O)c4c(Cl)cc(Cl)cc4Cl)CC3)cc21 | 3.35 | 0.444 (≈ 0.25 µg/mL) | 2.75 | 1.78 (≈ 1 µg/mL) | ≥ 455 | 0.34 | ≥ 455 |
| O=C(O)c1cn(C2CC2)c2cc(N3CCN(S(=O)(=O)c4c(Cl)cc(Cl)cc4Cl)CC3)c(F)cc2c1=O | 3.36 | 0.435 (≈ 0.25 µg/mL) | 2.76 | 1.74 (≈ 1 µg/mL) | 111 (≈ 63.8 µg/mL) | 0.95 | 111 (≈ 63.8 µg/mL) |
| CCn1cc(C(=O)O)c(=O)c2cc(F)c(N3CCN(S(=O)(=O)c4c(C)cc(C)cc4C)CC3)cc21 | 2.09 | 7.98 (≈ 4 µg/mL) | 2.09 | 7.98 (≈ 4 µg/mL) | 32 (≈ 16.1 µg/mL) | 1.19 | 64 (≈ 32.1 µg/mL) |
| Cc1cc(C)c(S(=O)(=O)N2CCN(c3cc4c(cc3F)c(=O)c(C(=O)O)cn4C3CC3)CC2)c(C)c1 | 1.51 | 31 (≈ 15.9 µg/mL) | 1.21 | 62 (≈ 31.8 µg/mL) | 62 (≈ 31.8 µg/mL) | 0.9 | 125 (≈ 64.2 µg/mL) |
| CCn1cc(C(=O)O)c(=O)c2cc(F)c(N3CCN(S(=O)(=O)c4c(C(C)C)cc(C(C)C)cc4C(C)C)CC3)cc21 | 1.26 | 55 (≈ 32.2 µg/mL) | 1.26 | 55 (≈ 32.2 µg/mL) | 55 (≈ 32.2 µg/mL) | 0.96 | 109 (≈ 63.8 µg/mL) |
| CC(C)c1cc(C(C)C)c(S(=O)(=O)N2CCN(c3cc4c(cc3F)c(=O)c(C(=O)O)cn4C3CC3)CC2)c(C(C)C)c1 | 0.97 | 107 (≈ 64 µg/mL) | 0.67 | 214 (≈ 128 µg/mL) | 3.35 (≈ 2 µg/mL) | 0.37 | ≥ 428 |
| CCn1cc(C(=O)O)c(=O)c2cc(F)c(N3CCN(S(=O)(=O)c4c(C)c(C)c(C)c(C)c4C)CC3)cc21 | 0.62 | 242 (≈ 128 µg/mL) | 0.62 | 242 (≈ 128 µg/mL) | 242 (≈ 128 µg/mL) | 0.62 | 242 (≈ 128 µg/mL) |
| Cc1c(C)c(C)c(S(=O)(=O)N2CCN(c3cc4c(cc3F)c(=O)c(C(=O)O)cn4C3CC3)CC2)c(C)c1C | 0.63 | 236 (≈ 128 µg/mL) | 0.33 | ≥ 473 | ≥ 473 | 0.33 | ≥ 473 |
| O=C(O)c1cn(C2CC2)c2cc(N3CCNCC3)c(F)cc2c1=O [CIPROFLOXACIN] | 3.12 | ≤ 0.758 | 3.12 | ≤ 0.758 | ≤ 0.758 | 3.12 | 0.758 (≈ 0.251 µg/mL) |
